From PubChem
This is a sample that favours compounds with a hit; in the whole collection about 2.1% have one here.
CAL PDZ FP-1 – untagged CAL PDZ binding inhibitors, primary screen, biochemical, fluorescence polarization, HTS; Golgi-associated PDZ and coiled-coil motif-containing protein (Homo sapiens), Q9HD26; purified CAL PDZ, TMR-peptide fluorescence polarization, 1 h; inhibition, % at 24.9 µM; 300,000 compounds, 0.92% hits; AID 602252, 2012;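 active = mean inhibition of at least 30% with at least half of replicates also reaching 30%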
ARNT TACC3 PPI – disruptors of ARNT/TACC3 protein interaction, primary screen, biochemical, AlphaScreen, single concentration; 390,000 compounds, 0.66% hits; AlphaScreen His-ARNT PAS-B/GST-TACC3 binding, luminescence; TACC3 fragment carries E629A point mutation; inhibition, % at 9.99 µM; AID 623870, 2012; Transforming acidic coiled-coil-containing protein 3 (Homo sapiens), Q9Y6A5;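 active = mean inhibition of replicates at least 50% and at least half of replicates each reaching 50%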
SR-BI DiI inh – inhibitors of SR-BI mediated HDL lipid uptake, primary screen, ldlA[mSR-BI] cells, fluorescence, single point | AID 488896, 2010 | Scavenger receptor class B member 1 (Mus musculus), Q61009 | inhibition, % at 12.5 µM | 320,000 compounds, 0.96% hits | ldlA[mSR-BI] CHO cells, DiI-HDL uptake fluorescence, 3 h;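 active = mean replicate inhibition of at least 70% and a set share of replicates each scoring 70 or more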
Target sequence (Q61009 whole entry, looked up): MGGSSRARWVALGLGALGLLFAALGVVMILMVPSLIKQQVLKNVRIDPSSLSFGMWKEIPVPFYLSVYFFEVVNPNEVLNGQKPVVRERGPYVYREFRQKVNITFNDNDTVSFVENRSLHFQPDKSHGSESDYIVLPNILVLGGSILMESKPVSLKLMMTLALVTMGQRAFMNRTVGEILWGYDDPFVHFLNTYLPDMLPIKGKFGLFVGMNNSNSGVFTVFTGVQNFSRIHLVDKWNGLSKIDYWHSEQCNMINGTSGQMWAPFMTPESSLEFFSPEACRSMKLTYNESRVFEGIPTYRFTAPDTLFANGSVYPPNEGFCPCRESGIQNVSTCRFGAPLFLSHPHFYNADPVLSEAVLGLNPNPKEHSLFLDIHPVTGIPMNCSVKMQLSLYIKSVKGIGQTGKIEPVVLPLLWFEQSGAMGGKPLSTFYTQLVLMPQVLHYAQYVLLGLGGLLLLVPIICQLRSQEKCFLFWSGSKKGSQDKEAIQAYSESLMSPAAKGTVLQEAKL
SR-BI uptake up – activators of SR-BI mediated DiI-HDL uptake, primary screen, ldlA[mSR-BI] CHO cells, DiI fluorescence; 3 h; 100 = double the neutral-control signal; activation, % at 12.5 µM; 320,000 compounds, 0.096% hits; AID 504775, 2011;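 active = mean replicate activation of at least 60% and every replicate at or above 60%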
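Test system: SR-BI-overexpressing, LDLR-lacking CHO cells; Also added: labelled HDL, 10 µg/mL; Measured by: bottom-read cell fluorescence after medium removal, ex 550/em 595 nm; Timing: 3 h uptake period with compound, 37 °C; Buffer or medium: F12, 0.5% BSA, 25 mM HEPES; Doses: single compound concentration, delivered by pin transfer.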
miR122 inh – miR-122 Renilla sensor signal increase in Huh7, primary screen, miR-122 inhibitor project, cell-based, single point, plate reader | Huh7 miR-122 Renilla luciferase sensor, 48 h; neutral wells = 0, positive control = 100 | activation (reporter increase), % at 12.5 µM | 340,000 compounds, 0.3% hits;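 active = mean replicate activation score at least 90 and every replicate individually at or above 90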;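 also: higher luciferase means less miR-122 activity so hits act as miR-122 inhibitors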
CAL PDZ FP-2 – CAL PDZ peptide-binding inhibitors, primary screen, biochemical, fluorescence polarization, Cer-tagged CAL PDZ, HTS; Golgi-associated PDZ and coiled-coil motif-containing protein (Homo sapiens), Q9HD26; purified CAL PDZ, TMR-peptide fluorescence polarization, 1 h; inhibition, % at 20 µM; 330,000 compounds, 0.02% hits;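 active = highest replicate inhibition of at least 40%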
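Control set: unlabelled peptide and DMSO controls / Material: purified CerCALP PDZ construct / Timing: 1 h incubation at room temperature before polarization reading / Doses: 20 µM, one dose / Detection: fluorescence polarization (mP)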
A number is an active result; - = inactive; . = no result shown; + = active, no number; ! = a repeat was not active; [ ] = remark or other dose.

SMILES | CAL PDZ FP-1 | ARNT TACC3 PPI | SR-BI DiI inh | SR-BI uptake up | miR122 inh | CAL PDZ FP-2
CS(=O)(=O)N1CCN(C(=O)Cc2cccs2)CC1 | - | - | - | - | . | -
CN1c2ccc(-c3cccc(F)c3)cc2[C@@H]2[C@@H](CCN2C(=O)C2CC2)[C@H]1CO | . | - | . | . | - | .
Cc1ccc(-c2cc(C(=O)N/N=C/c3c(C)nn(C)c3C)c3ccccc3n2)cc1C | - | . | 86 | - | - | -
CC(C)C#Cc1cnc2c(c1)C(=O)N([C@H](C)CO)C[C@@H](C)[C@H](CN(C)C(=O)Cc1ccccn1)O2 | . | . | . | . | - | .
O=C(Nc1cccc(C(F)(F)F)c1)Oc1ccc(Cl)c2cccnc12 | 35.2 | - | - | - | - | -
Oc1ccc(C=NNC(=S)Nc2ccc(F)cc2)c(O)c1 | 32 | 65 | - | - | - | -
COc1ccc(NS(=O)(=O)c2cccc(Cl)c2)cc1S(=O)(=O)N1CCCCC1 | . | - | - | - | 438 | -
CCN(CC)CCCNC(=O)C(C)Sc1nc(-c2ccccc2)cc(C(F)(F)F)n1 (stereo not drawn) | - | - | - | - | - | -
O=C(NC(=S)Nc1ccccn1)c1ccco1 | - | - | - | - | . | -
COc1ccc(S(=O)(=O)NC2CCCC2)c(OC)c1 | - | - | - | - | . | -
CCOC(=O)C1=C(C)NC(C)=C(C(=O)OCC)C1c1cn(-c2ccccc2)nc1-c1ccco1 | - | 62 | - | - | - | -
O=C(Nc1ccccc1)N1C[C@@H]2[C@H](c3ccccc31)[C@@H](CO)N2C(=O)c1ccccn1 | . | - | . | . | - | .
COc1ccc(-c2csc(N3C(=O)CNC3=S)n2)cc1 | 67 | - | - | - | . | -
CC1CCCC(C)N1C(=O)COc1ccc(C(=O)Nc2ccccc2N2CCOCC2)cc1 (stereo not drawn) | - | - | 82 | - | - | -
CC(C)CC#Cc1cnc2c(c1)C(=O)N([C@H](C)CO)C[C@@H](C)[C@@H](CN(C)Cc1ccccc1C(=O)O)O2 | . | - | . | . | . | .
COc1ccc(CNC(=O)COC(=O)c2n[nH]c3ccccc23)cc1 | - | - | - | - | - | .
CN=C1S/C(=C\c2ccc(OCC(=O)OC)c(OC)c2)C(=O)N1C | . | - | - | 440.9 | - | -
CN(C(=O)c1ccc(NC(=O)Cc2ccc(NC(=O)C3CCN(C(=O)CCc4ccccc4)CC3)cc2)cc1)C1CCCC1 | - | - | - | - | . | -
C[C@H]1CCCCO[C@H](CN(C)C(=O)NC2CCCCC2)[C@@H](C)CN([C@@H](C)CO)C(=O)c2cc(NS(=O)(=O)c3cccs3)ccc2O1 | . | - | . | . | - | .
COCCCNC(=S)N/N=C/c1ccc(O)cc1O | - | 84 | - | - | - | -
Cc1ccsc1/C=N/NC(=O)c1nnn(-c2nonc2N)c1CN(C)c1ccccc1 | - | - | - | - | - | -
CN1c2ccc(-c3cccc(F)c3)cc2[C@H]2[C@H](CCN2C(=O)C2CC2)[C@H]1CO | . | - | . | . | 100[16.7 µM] | .
O=C(Nc1cccc(C(=O)N2CCCCC2)c1)C1CC1 | 81 | - | - | - | - | -
Cc1ccnc(NC(c2cccnc2)c2ccc3cccnc3c2O)c1 (stereo not drawn) | - | 61 | - | - | - | -
O=C(NCC[C@H]1CC[C@@H](NC(=O)C2CCCC2)[C@H](CO)O1)Nc1ccc(Cl)cc1 | . | - | . | . | - | .
SMILES | CAL PDZ FP-1 | ARNT TACC3 PPI | SR-BI DiI inh | SR-BI uptake up | miR122 inh | CAL PDZ FP-2
Cc1nn(C)cc1NC(=O)C[C@@H]1CC[C@@H]2[C@@H](COc3ccc(NC(=O)Nc4cccc(Cl)c4)cc3C(=O)N2C)O1 | . | - | . | . | - | .
COc1ccccc1OCC(O)Cn1nc(C)cc1C (stereo not drawn) | 74 | - | - | - | - | -
CN(C)CC(=O)Nc1ccc2c(c1)[C@@H]1C[C@H](CC(=O)NCCc3ccccc3)O[C@@H](CO)[C@@H]1O2 | . | - | . | . | - | .
Cc1cccc(C(=O)Nc2nnc(C3=COCCO3)o2)c1 | - | 55.3 | - | - | . | -
CCOc1cc(C)c(Cl)cc1S(=O)(=O)N(CC)CC | 74 | - | - | - | - | -
COc1ccccc1NC(=O)Nc1ccc2c(c1)C(=O)N(C)C[C@H](OC)[C@H](C)CN[C@H](C)CO2 | . | - | . | . | . | .
C[C@H](CO)N1C[C@H](C)[C@@H](CN(C)C(=O)Nc2cccc3ccccc23)OCCCC[C@H](C)Oc2ccc(NS(=O)(=O)c3cccs3)cc2C1=O | . | - | . | . | - | .
COc1cccc(/C=N/Nc2cc(N3CCOCC3)ncn2)c1O | - | 49 | - | - | - | -
O=C(CSc1cccc2cccnc12)Nc1cc(C(=O)O)cc(C(=O)O)c1 | - | 68 | - | - | - | -
COc1ccc(C2(C)NC(=O)N(CC(=O)c3cc(C)n(C4CC4)c3C)C2=O)cc1OC (stereo not drawn) | 53.6 | - | - | - | - | -
O=C(COC(=O)Cc1ccc(F)cc1)NC1CCCCC1 | 34 | - | - | - | - | -
Fc1ccc(NC(=S)Nc2ccc(F)c(Cl)c2)cc1Cl | - | - | - | - | - | -
CNC(=O)[C@@]1(C)C=C[C@@H](Cc2ccccc2)N1C(=O)OC | - | - | - | - | 132.9 | -
COc1cc(S(=O)(=O)N2CCCCCC2)c(OC)cc1Br | - | - | - | - | 308 | -
Cc1cccc(NS(=O)(=O)c2csc(C(N)=O)c2)c1 | - | - | - | - | 111 | -
CC(C)c1nc2cc(C(=O)N(C)C3CCOCC3)ccc2o1 | 43 | - | - | - | . | -
O=C(c1ccc(S(=O)(=O)N2CCCC2)cc1)N1CCCc2ccccc21 | - | - | 77 | - | - | -
CN(C)CCN1C(=O)c2oc3ccccc3c(=O)c2C1c1ccc(F)cc1 (stereo not drawn) | - | - | - | - | - | .
COc1ccc(OC)c(/C=C2\NC(=O)NC2=O)c1 | 45 | - | - | - | . | -
O=C(Nc1ccc2c(c1)OCCO2)C1CCN(S(=O)(=O)c2ccc3c(c2)OCCO3)CC1 | - | - | - | - | - | -
CC(=O)c1ccc(NC2=C(N3CCOCC3)C(=O)c3ccccc3C2=O)cc1 | - | - | - | - | - | -
CC1CC1C(=O)Nc1nc(-c2ccccn2)cs1 (stereo not drawn) | - | 62 | . | . | - | -
O=C(C[C@H]1C[C@@H]2c3cc(NC(=O)CC4CC4)ccc3O[C@@H]2[C@H](CO)O1)NCc1cccc(F)c1 | . | - | . | . | - | .
CCCCCCCCOC(=O)c1cc([N+](=O)[O-])c(Sc2ncnc3nc[nH]c23)c([N+](=O)[O-])c1 | - | - | 77 | - | - | -
